Test results: ChEMBL document CHEMBL2040806, “Synthesis and biological evaluation of analogs of the marine alkaloids granulatimide and isogranulatimide” (Eur J Med Chem, 2012)
Active and inactive are the calls of the source. The rule behind the calls is not given here.

Legend:
LoVo = assay: Cytotoxicity against human LoVo cells after 72 hrs by MTT assay; type: functional, cell-based
[1] = Cytotoxicity against human Hs683 cells after 72 hrs by MTT assay; type: functional, cell-based; conditions: Hs 683, 72 h
[2] = biological target: Dual specificity tyrosine-phosphorylation-regulated kinase 1A (Rattus norvegicus, UniProt Q63470); assay: Inhibition of GST-fused rat recombinant DYRK1A expressed in Escherichia coli using Woodtide as substrate and [gamma-33P] after 30 mins by scintillation counting
[3] = biological target: Cyclin-dependent kinase 5/CDK5 activator 1 (Homo sapiens, UniProt Q00535); assay: Inhibition of human recombinant CDK5/p25; type: protein-complex assay
How it was run: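 Human recombinant CDK5/p25 assayed in triplicate in buffer C with 1 mg/ml histone H1 at 30 °C, 15 µM ATP final. Activity as % of uninhibited control after blank subtraction; IC50 from dose-response curves.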

[4] = Cytotoxicity against p53-mutant human U373 cells after 72 hrs by MTT assay; type: functional, cell-based, U-373MG ATCC; conditions: U373 MG
[5] = Inhibition of porcine brain CK1delta/epsilon using CKS peptide as substrate; set-up: species or system Sus scrofa
HCT-116 = assay: Cell cycle arrest in p53 double-mutant human HCT116 cells assessed as mitotic index after 24 hrs by flow cytometric analysis; type: functional; set-up: concentration or dose not given beside the values
How it was run: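 HCT116 p53-/- cells pretreated with etoposide for 1 h, then released into drug-free medium with or without inhibitor for 23 h; nocodazole added to trap cells exiting G2/M. Mitotic cells scored by phospho-histone H3 labeling and DNA content (propidium iodide) by flow cytometry.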

PC-3 = assay: Cytotoxicity against human PC3 cells after 72 hrs by MTT assay; type: functional, cell-based; conditions: PC-3, 72 h
A549 [6] = assay: Cytotoxicity against human A549 cells after 72 hrs by MTT assay; type: functional, cell-based; conditions: A549, 72 h
[7] = biological target: Dual specificity protein kinase CLK1 (Mus musculus, UniProt P22518); assay: Inhibition of GST-fused mouse recombinant CLK1 expressed in Escherichia coli using RS peptide as substrate
How it was run: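 Blanks subtracted, activity as % of uninhibited maximum, DMSO dilution controls, IC50 from dose-response curves.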

B16-F10 = assay: Cytotoxicity against mouse B16F10 cells after 72 hrs by MTT assay; type: functional, cell-based; conditions: B16-F10, 72 h
[8] = biological target: Glycogen synthase kinase-3 (Sus scrofa, UniProt B2LUN4+I6LNT8); assay: Inhibition of porcine brain GSK3alpha/beta using GS1 as substrate
[9] = Cytotoxicity against human OE21 cells after 72 hrs by MTT assay; type: functional, cell-based; conditions: OE21, 72 h
MCF7 = assay: Cytotoxicity against human MCF7 cells after 72 hrs by MTT assay; type: functional, cell-based; conditions: MCF7, 72 h
A549 [10] = assay: Cytostatic activity against human A549 cells after 72 hrs by quantitative videomicroscopic analysis; type: functional, cell-based

Sequence of Dual specificity protein kinase CLK1 (P22518 whole entry, the tested form may be a part): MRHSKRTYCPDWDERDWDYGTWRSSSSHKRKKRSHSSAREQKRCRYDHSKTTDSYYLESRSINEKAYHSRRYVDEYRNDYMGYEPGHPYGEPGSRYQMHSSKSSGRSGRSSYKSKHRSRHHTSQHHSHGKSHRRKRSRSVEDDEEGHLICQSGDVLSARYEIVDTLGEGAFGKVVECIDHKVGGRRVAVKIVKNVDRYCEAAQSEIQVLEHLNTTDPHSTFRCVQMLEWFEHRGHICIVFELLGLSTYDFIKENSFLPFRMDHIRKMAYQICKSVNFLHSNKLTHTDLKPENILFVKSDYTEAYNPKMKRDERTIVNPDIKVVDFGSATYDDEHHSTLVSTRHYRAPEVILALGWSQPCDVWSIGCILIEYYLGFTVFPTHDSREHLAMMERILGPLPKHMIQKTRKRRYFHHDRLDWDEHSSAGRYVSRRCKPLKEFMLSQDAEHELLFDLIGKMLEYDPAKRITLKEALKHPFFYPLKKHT
Sequence of Cyclin-dependent kinase 5/CDK5 activator 1 (Q00535 whole entry): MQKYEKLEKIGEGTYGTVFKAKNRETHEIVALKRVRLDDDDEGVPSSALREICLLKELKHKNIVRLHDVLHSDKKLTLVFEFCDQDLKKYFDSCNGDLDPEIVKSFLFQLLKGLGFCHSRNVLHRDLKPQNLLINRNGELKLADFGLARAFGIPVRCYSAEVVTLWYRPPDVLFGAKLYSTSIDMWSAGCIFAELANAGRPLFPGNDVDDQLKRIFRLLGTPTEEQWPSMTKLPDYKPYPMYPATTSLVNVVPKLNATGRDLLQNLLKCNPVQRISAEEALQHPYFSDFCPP
Sequence of Cyclin-dependent kinase 5/CDK5 activator 1 (Q15078 whole entry, further chain): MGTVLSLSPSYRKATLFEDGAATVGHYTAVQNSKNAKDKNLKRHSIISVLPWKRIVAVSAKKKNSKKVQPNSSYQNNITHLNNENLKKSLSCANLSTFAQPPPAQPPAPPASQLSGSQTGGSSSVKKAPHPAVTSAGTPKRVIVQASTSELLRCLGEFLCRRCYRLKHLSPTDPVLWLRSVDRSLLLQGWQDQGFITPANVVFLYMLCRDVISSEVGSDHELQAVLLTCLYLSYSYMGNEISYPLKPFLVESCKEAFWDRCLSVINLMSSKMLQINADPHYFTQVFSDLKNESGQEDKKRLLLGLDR

Row | Compound | IC50 (LoVo) | IC50 [1] | IC50 [2] | IC50 [3] | IC50 [4] | IC50 [5] | Activity (HCT-116) | IC50 (PC-3) | IC50 (A549 [6]) | IC50 [7] | IC50 (B16-F10) | IC50 [8] | IC50 [9] | IC50 (MCF7) | Activity (A549 [10])
1 | Cc1ccc2[nH]c3c4cn[nH]c4c4c(c3c2c1)C(=O)NC4=O | 5 µM | > 100 µM | 1.4 µM | 0.31 µM | > 100 µM | 0.23 µM | 0% | > 100 µM | > 100 µM | 0.13 µM | 2 µM | 0.17 µM |  |  | 
2 | O=C1NC(=O)c2c1c1c3cc(O)ccc3[nH]c1c1cccn21 | 99 µM | > 100 µM | 0.2 µM | 2.6 µM | > 100 µM | 1.1 µM |  | > 100 µM | > 100 µM | 0.26 µM | 93 µM | 0.42 µM | > 100 µM | > 100 µM | 
3 | COc1ccc2[nH]c(-c3ccc[nH]3)cc2c1 | 26 µM | 50 µM |  |  | 43 µM |  | 8.3% | 26 µM | 55 µM |  | 61 µM |  | 33 µM | 84 µM | 
4 | COc1ccc2[nH]c3c(c4c(c5ccnn53)C(=O)NC4=O)c2c1 | 34 µM | 22 µM | > 10 µM | > 10 µM | > 100 µM | > 10 µM |  | > 100 µM | 8 µM | > 10 µM |  | 0.7 µM | 35 µM |  | 
5 | Cc1ccc2[nH]c(-c3ccc[nH]3)c(C3CC(=O)NC3=O)c2c1 (stereo not given) | 4 µM | 8 µM |  |  | 5 µM |  |  | 11 µM | 20 µM |  | 0.5 µM |  | > 100 µM | 29 µM | 
6 | O=C1NC(=O)c2c1c1c3cc(O)ccc3[nH]c1n1nccc21 | 7 µM | 23 µM | 0.18 µM | 0.51 µM | 8 µM | 0.16 µM | 3.9% | 36 µM | 15 µM | 0.09 µM | 7 µM | 0.041 µM |  |  | 
7 | COc1ccc2[nH]c3c4cn[nH]c4c4c(c3c2c1)C(=O)NC4=O | 42 µM | 45 µM |  |  | 51 µM |  |  | > 100 µM | > 100 µM |  | 37 µM |  |  |  | 
8 | Cc1ccc2[nH]c(-c3ccc[nH]3)cc2c1 |  |  |  |  |  |  | 5% |  |  |  |  |  |  |  | 
9 | O=C1CC(c2c(-c3ccc[nH]3)[nH]c3ccccc23)C(=O)N1 (stereo not given) | 8 µM | 25 µM |  |  | 4 µM |  |  | 9 µM | 8 µM |  | 2 µM |  | 67 µM | 35 µM | Active
10 | O=C1NC(=O)c2c1c1c3ccccc3[nH]c1c1cccn21 | 11 µM | 52 µM | 1.3 µM | 2.1 µM | 33 µM | 10 µM | 9.6% | 50 µM | 18 µM | 0.52 µM | 19 µM | 0.57 µM | 75 µM | 49 µM | Active
11 | c1ccc2[nH]c(-n3cccn3)cc2c1 | 86 µM | > 100 µM |  |  | > 100 µM |  |  | > 100 µM | > 100 µM |  | > 100 µM |  | > 100 µM | > 100 µM | 
12 | O=C1NC(=O)c2c1c1[nH]cnc1c1[nH]c3ccccc3c21 [GRANULATIMIDE] | 3 µM | 23 µM |  |  | 6 µM |  | 19.4% | 11 µM | 18 µM |  | 5 µM |  |  | 46 µM | 
13 | COc1ccc2[nH]c3c(c4c(n5cccc35)C(=O)NC4=O)c2c1 | 39 µM | 58 µM | > 10 µM | > 10 µM | 26 µM | > 10 µM |  | 66 µM | 26 µM | 10 µM | 22 µM | 1.7 µM | 37 µM | 35 µM | 
